Activity calls are given as the source filed them. No cut-off for these calls is given here.
Key:
[1] = target: T1, Fibroblast growth factor receptor 1 (Homo sapiens, UniProt P11362); test: Inhibition of recombinant human FGFR1 using poly (Glu, Tyr) 4:1 as substrate after 60 mins by ELISA
[2] = Oral bioavailability in Sprague-Dawley rat at 5 mg/kg; assay type: ADME, organism-based; conditions: in vivo
Method in brief: (§1)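 Male SD rats (n = 3) dosed orally by gavage at 5 mg/kg as a suspension in 0.5% CMC-Na. Quantified by LC-MS/MS. An IV arm (1 mg/kg) was run in parallel.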

[3] = Clearance in Sprague-Dawley rat at 1 mg/kg, iv; assay type: ADME, organism-based; conditions: in vivo
[4] = Tmax in Sprague-Dawley rat at 5 mg/kg, po; assay type: ADME, organism-based; conditions: in vivo; method in brief: as §1
[5] = target: Vascular endothelial growth factor receptor 2 (Homo sapiens, UniProt P35968); test: Inhibition of recombinant human VEGFR2 using poly (Glu, Tyr) 4:1 as substrate after 60 mins by ELISA
[6] = test system: Mus musculus; test: Toxicity in nude mouse xenografted with human NCI-H1581 cells assessed as body weight loss at 2 to 10 mg/kg, po qd administered for 21 days measured during compound dosing; assay type: organism-based; conditions: in vivo, 504 h
Method in brief: (§2)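 Female nude mice (4–6 weeks) housed under SPF conditions. NCI-H1581 tumours were first grown from 5 × 10^6 cells s.c., and 1.5 mm3 fragments were then transplanted s.c. into the right flank. At 115 mm3, mice were randomized and given vehicle or compound orally once daily for 21 days (2 or 10 mg/kg). Tumours were measured by caliper twice weekly, with TV = length × width²/2.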

[7] = cells; conditions: Homo sapiens, KG-1, 72 h
[8] = cells; conditions: Homo sapiens, RT-112, 72 h
[9] = cells; conditions: Homo sapiens, SNU-16, 72 h
[10] = target: Vascular endothelial growth factor receptor 1 (Homo sapiens, UniProt P17948); test: Inhibition of recombinant human Flt1 using poly (Glu, Tyr) 4:1 as substrate after 60 mins by ELISA
Method in brief: (§3)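 Purified recombinant kinases tested by ELISA on plates pre-coated with 20 µg/mL poly(Glu,Tyr) 4:1. Reaction run 60 min at 37 °C. Read-out: PY99 anti-phosphotyrosine antibody, HRP anti-mouse IgG and o-phenylenediamine/H2O2, with A490 measured. IC50 from inhibition curves, two independent experiments.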

[11] = target: T1, Fibroblast growth factor receptor 1; test: Inhibition of FGFR1 in human KG1 cells assessed as reduction of PLCgamma phosphorylation at 0.1 to 10 nM after 2 hrs by Western blot method; assay type: cell-based; conditions: KG-1
Method in brief: (§4)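 KG-1 cells treated at indicated concentrations for 2 h, then lysed in 1× SDS sample buffer. Lysates run on 10% SDS-PAGE, transferred to nitrocellulose, and probed for phospho-FGFR, PLCγ and Erk. Detection by enhanced chemiluminescence.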

[12] = target: T2, Fibroblast growth factor receptor 2 (Homo sapiens, UniProt P21802); test: Inhibition of recombinant human FGFR2 using poly (Glu, Tyr) 4:1 as substrate after 60 mins by ELISA; method in brief: as §3
[13] = AUC (0 to infinity) in Sprague-Dawley rat at 1 mg/kg, iv; assay type: ADME, organism-based; parameters: dose 1 mg/kg, time infinity, route intravenous; conditions: in vivo
[14] = Cmax in Sprague-Dawley rat at 1 mg/kg, iv; assay type: ADME, organism-based; parameters: dose 1 mg/kg, route intravenous; conditions: in vivo
[15] = target: Bcr/Abl fusion protein (Homo sapiens, UniProt P00519); test: Inhibition of recombinant human Bcr-Abl using poly (Glu, Tyr) 4:1 as substrate after 60 mins by ELISA; assay type: protein assay; method in brief: as §3
[16] = target: Platelet-derived growth factor receptor beta (Homo sapiens, UniProt P09619); test: Inhibition of recombinant human PDGFRbeta using poly (Glu, Tyr) 4:1 as substrate after 60 mins by ELISA; method in brief: as §3
[17] = target: T1, Fibroblast growth factor receptor 1; test: Inhibition of FGFR1 phosphorylation in human KG1 cells after 2 hrs by Western blot method; assay type: cell-based; conditions: KG-1; method in brief: as §4
[18] = test system: NCI-H1581; test: Antitumor activity against human NCI-H1581 cells xenografted in nude mouse assessed as tumor growth inhibition at 10 mg/kg, po qd administered for 21 days measured on day 21 post last dose relative to vehicle-treated control; assay type: functional; conditions: 504 h, read-out: TGI; method in brief: as §2
[19] = target: Hepatocyte growth factor receptor (Homo sapiens, UniProt P08581); test: Inhibition of recombinant human c-Met using poly (Glu, Tyr) 4:1 as substrate after 60 mins by ELISA; method in brief: as §3
[20] = target: Proto-oncogene tyrosine-protein kinase receptor Ret (Homo sapiens, UniProt P07949); test: Inhibition of recombinant human RET using poly (Glu, Tyr) 4:1 as substrate after 60 mins by ELISA; method in brief: as §3
[21] = Volume of distribution at steady state in Sprague-Dawley rat at 1 mg/kg, iv; assay type: ADME, organism-based; conditions: in vivo, read-out: Vdss
[22] = test system: NCI-H1581; test: Antitumor activity against FGFR1-amplified human NCI-H1581 cells xenografted in nude mouse assessed as tumor growth inhibition at 2 mg/kg, po qd administered for 21 days measured on day 21 post last dose relative to vehicle-treated control; assay type: functional; conditions: 504 h, read-out: TGI; method in brief: as §2
[23] = Half life in Sprague-Dawley rat at 1 mg/kg, iv; assay type: ADME, organism-based; conditions: in vivo
[24] = target: Platelet-derived growth factor receptor alpha (Homo sapiens, UniProt P16234); test: Inhibition of recombinant human PDGFRalpha using poly (Glu, Tyr) 4:1 as substrate after 60 mins by ELISA; method in brief: as §3
[25] = target: Proto-oncogene tyrosine-protein kinase Src (Homo sapiens, UniProt P12931); test: Inhibition of recombinant human c-Src using poly (Glu, Tyr) 4:1 as substrate after 60 mins by ELISA; method in brief: as §3
[26] = AUC (0 to infinity) in Sprague-Dawley rat at 5 mg/kg, po; assay type: ADME, organism-based; parameters: dose 5 mg/kg, route oral, time infinity; conditions: in vivo; method in brief: as §1
[27] = target: Fibroblast growth factor receptor 3 (Homo sapiens, UniProt P22607); test: Inhibition of recombinant human FGFR3 using poly (Glu, Tyr) 4:1 as substrate after 60 mins by ELISA; method in brief: as §3
[28] = target: T2, Fibroblast growth factor receptor 2; test: Inhibition of FGFR2 in human SNU15 cells assessed as reduction of PLCgamma phosphorylation at 0.1 to 10 nM after 2 hrs by Western blot method; assay type: cell-based
[29] = test system: NCI-H1581; test: Antiproliferative activity against FGFR1-amplified human NCI-H1581 cells after 72 hrs by CCK8/MTT assay; assay type: functional, cell-based; conditions: NCI-H1581, 72 h

Sequence of Fibroblast growth factor receptor 3 (P22607 whole entry): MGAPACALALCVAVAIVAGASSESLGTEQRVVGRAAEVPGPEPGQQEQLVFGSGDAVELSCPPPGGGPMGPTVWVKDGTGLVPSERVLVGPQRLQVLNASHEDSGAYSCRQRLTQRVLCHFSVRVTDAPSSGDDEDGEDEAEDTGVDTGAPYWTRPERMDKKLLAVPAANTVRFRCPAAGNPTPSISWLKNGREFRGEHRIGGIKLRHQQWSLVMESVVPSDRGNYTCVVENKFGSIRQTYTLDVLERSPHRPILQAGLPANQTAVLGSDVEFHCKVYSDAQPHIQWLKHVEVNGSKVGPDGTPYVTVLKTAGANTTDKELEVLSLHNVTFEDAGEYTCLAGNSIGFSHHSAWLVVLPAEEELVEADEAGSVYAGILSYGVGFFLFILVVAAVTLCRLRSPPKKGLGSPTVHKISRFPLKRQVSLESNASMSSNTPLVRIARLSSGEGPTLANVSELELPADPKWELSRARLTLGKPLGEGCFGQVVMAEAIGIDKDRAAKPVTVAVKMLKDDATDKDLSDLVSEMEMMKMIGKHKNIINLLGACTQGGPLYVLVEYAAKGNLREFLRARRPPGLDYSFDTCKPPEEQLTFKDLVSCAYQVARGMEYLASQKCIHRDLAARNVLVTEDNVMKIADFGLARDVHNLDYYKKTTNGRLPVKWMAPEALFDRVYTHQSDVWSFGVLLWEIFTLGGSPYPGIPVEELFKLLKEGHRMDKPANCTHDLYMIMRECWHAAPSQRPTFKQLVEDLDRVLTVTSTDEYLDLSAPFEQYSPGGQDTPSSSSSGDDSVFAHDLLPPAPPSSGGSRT
Sequence of Platelet-derived growth factor receptor alpha (P16234 whole entry): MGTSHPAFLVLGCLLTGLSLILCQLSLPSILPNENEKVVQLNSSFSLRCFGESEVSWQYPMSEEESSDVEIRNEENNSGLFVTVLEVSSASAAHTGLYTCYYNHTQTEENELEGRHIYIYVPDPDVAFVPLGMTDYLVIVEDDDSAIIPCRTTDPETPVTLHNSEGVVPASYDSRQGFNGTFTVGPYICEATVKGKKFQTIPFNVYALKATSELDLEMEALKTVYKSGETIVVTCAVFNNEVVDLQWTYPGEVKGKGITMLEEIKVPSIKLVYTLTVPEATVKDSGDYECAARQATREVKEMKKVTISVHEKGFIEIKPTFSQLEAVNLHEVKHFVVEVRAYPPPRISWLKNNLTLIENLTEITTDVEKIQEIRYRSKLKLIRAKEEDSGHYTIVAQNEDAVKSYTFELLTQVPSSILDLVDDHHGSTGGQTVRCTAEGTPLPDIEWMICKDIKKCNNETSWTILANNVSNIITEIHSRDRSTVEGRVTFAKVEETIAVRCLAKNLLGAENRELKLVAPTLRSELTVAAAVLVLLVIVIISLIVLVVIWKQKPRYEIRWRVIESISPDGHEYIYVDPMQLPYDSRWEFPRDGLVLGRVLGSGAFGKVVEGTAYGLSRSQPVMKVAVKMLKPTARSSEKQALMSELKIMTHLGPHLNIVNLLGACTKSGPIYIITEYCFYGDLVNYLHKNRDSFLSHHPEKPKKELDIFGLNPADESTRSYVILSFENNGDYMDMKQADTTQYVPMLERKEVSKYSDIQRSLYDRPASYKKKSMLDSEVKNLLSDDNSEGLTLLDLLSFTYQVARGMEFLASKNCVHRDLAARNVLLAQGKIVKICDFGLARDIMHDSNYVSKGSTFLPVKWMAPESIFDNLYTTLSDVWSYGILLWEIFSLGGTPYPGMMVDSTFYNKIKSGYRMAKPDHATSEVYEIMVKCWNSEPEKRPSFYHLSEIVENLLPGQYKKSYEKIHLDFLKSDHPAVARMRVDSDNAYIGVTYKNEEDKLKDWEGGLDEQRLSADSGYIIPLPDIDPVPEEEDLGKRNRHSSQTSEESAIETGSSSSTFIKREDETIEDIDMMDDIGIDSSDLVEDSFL
Sequence of Hepatocyte growth factor receptor (P08581 whole entry): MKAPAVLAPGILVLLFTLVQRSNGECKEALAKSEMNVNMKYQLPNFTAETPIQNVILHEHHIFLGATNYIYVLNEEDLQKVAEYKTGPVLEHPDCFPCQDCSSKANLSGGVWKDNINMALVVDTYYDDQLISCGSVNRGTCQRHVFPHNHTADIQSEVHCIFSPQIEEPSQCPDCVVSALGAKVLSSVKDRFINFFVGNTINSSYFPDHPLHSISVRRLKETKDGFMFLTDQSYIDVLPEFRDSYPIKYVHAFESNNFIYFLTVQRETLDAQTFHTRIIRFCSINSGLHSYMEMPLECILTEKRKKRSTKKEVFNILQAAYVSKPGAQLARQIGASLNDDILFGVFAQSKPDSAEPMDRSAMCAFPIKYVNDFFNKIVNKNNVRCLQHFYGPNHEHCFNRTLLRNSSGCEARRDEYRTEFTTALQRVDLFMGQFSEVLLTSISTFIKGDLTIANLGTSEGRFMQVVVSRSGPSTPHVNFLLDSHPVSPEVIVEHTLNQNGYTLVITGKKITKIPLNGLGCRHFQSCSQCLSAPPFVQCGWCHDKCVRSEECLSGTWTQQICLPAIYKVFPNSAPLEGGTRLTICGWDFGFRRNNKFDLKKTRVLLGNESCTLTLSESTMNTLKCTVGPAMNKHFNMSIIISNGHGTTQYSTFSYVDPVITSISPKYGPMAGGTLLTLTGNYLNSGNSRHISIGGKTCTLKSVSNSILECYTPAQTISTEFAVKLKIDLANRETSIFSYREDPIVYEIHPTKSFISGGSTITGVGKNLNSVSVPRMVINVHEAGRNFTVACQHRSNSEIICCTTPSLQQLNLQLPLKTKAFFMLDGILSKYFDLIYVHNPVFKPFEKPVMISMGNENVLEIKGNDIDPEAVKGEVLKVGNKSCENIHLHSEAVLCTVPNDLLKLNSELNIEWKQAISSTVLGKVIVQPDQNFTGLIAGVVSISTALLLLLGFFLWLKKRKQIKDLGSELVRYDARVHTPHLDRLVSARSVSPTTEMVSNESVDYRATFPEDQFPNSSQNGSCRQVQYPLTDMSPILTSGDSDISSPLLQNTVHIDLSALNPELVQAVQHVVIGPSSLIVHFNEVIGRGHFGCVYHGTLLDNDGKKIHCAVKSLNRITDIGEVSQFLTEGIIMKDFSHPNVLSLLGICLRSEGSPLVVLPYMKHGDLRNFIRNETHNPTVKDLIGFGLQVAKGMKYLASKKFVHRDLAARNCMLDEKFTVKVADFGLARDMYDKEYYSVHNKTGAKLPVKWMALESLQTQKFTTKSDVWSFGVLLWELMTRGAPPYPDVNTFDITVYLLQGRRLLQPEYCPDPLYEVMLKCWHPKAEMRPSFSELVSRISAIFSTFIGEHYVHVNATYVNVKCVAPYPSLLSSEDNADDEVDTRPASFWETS
Sequence of Vascular endothelial growth factor receptor 1 (P17948 whole entry): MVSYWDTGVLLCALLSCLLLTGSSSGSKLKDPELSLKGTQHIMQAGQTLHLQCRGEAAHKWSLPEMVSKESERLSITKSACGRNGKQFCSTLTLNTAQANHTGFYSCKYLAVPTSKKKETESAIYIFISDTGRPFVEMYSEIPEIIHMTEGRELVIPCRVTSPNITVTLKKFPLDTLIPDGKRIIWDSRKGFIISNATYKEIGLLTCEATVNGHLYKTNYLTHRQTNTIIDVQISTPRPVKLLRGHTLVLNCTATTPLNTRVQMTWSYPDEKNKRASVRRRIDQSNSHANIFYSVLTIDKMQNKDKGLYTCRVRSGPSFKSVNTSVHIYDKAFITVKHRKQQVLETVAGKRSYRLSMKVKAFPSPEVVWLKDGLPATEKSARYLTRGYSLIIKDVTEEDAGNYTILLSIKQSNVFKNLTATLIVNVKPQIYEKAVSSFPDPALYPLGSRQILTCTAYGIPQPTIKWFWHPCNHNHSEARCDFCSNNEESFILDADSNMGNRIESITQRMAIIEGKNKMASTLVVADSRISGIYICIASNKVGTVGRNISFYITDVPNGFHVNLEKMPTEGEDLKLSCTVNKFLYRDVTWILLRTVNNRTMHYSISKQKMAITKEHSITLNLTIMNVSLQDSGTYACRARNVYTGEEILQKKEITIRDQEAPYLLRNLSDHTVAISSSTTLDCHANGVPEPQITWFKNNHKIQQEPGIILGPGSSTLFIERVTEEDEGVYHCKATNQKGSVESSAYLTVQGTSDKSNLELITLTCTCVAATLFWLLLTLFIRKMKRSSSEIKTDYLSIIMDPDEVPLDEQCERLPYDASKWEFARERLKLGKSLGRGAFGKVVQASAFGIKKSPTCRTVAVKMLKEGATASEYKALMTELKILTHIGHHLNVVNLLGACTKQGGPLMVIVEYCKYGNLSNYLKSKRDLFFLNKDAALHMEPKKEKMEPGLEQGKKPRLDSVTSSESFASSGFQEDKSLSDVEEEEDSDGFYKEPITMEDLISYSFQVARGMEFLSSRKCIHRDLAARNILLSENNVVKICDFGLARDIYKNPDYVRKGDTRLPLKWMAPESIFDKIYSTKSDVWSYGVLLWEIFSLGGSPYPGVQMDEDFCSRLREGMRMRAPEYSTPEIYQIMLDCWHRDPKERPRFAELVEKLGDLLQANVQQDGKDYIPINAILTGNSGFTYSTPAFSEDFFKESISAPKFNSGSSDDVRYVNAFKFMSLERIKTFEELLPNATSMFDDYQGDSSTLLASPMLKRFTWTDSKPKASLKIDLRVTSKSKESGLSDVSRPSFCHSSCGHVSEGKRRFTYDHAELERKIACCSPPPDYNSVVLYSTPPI

Compound C[C@@H](Oc1ccc2[nH]nc(-c3nc4cc(N5CCN(C)CC5)ccc4[nH]3)c2c1)c1c(Cl)cncc1Cl has an IC50 [1] of 0.9 nM, a bioavailability [2] of 33% and a clearance [3] of 33.3 mL/min/kg. For the same compound, the Tmax [4] was 4 h, the IC50 [5] was 7.5 nM and the Activity [6] was “Non-toxic”. For the same compound, the IC50 [7] was < 0.1 nM, the IC50 [8] was < 0.1 nM and the IC50 [9] was < 0.1 nM. For the same compound, the IC50 [10] was > 100 nM, the inhibition [11] was “Active” and the IC50 [12] was 2 nM. For the same compound, the AUC(0-inf) [13] was 485 ng·h/mL, the Cmax [14] was 300 ng/mL and the IC50 [15] was > 100 nM. For the same compound, the IC50 [16] was > 1000 nM, the inhibition [17] was “Dose-dependent effect” and the inhibition in vivo at 10 mg/kg [18] was 96.9%. For the same compound, the IC50 [19] was > 100 nM, the IC50 [20] was > 100 nM and the Vd [21] was 5.8 L/kg. The inhibition in vivo at 2 mg/kg [22] was 44.5%, the half-life [23] was 2 h and the IC50 [24] was 782 nM. For the same compound, the IC50 [25] was > 100 nM, the AUC(0-inf) [26] was 799 ng·h/mL and the IC50 [27] was 2 nM. The inhibition [28] was “Active” and the IC50 [29] was 4.2 nM.

Source: ChEMBL document CHEMBL3826910, “Discovery of 3-(5'-Substituted)-Benzimidazole-5-(1-(3,5-dichloropyridin-4-yl)ethoxy)-1H-indazoles as Potent Fibroblast Growth Factor Receptor Inhibitors: Design, Synthesis, and Biological Evaluation” (J Med Chem, 2016)
